An excerpt weighted towards active compounds, which were near 4.1% of everything screened.
KCNK9 block: human KCNK9 channel inhibition; B-score at 10 µM; AID 488922; HEK293 KCNK9, FluxOR thallium flux fluorescence; active compounds read low; actives 1.2% (n = 310,000);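 active means ratio B-score over 3 SD below the library mean, with starting fluorescence within 5 SD of its mean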;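 further: negative B-score means less thallium flux so channel inhibition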
KCNK3 inh: human KCNK3 channel inhibition, primary screen. O14649. CHO-KCNK3 thallium flux, FluxOR fluorescence; active compounds read low. B-score at 10 µM. actives 0.84% (n = 340,000). AID 602410;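 active means B-score under library mean minus 4 SD, starting fluorescence ratio at most library mean plus 5 SD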;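 further: more negative B-score means stronger inhibition of thallium flux through KCNK3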
KCNQ1 pot: human KCNQ1 channel potentiation or activation | P51787 | B-score at 10 µM | CHO-K1 KCNQ1, thallium flux FluxOR fluorescence; active compounds read high | actives 0.35% (n = 310,000);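 active means fluorescence ratio B-score, a plate-corrected score, at least three library SD, with initial intensity B-score within 5 SD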
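Doses: Single concentration per compound, DMSO matched to controls | Test system: KCNQ1-transfected CHO-K1 cells | Timing: 90 min dye loading and 20 min compound exposure, both at room temperature | Measured by: Kinetic FluxOR thallium fluorescence, 10-s 1-Hz baseline, 110-s post-stimulus read | Medium: Assay buffer with matched DMSO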
KCC2 mod: modulators of human KCC2 chloride dependent transport | Q9H2X9 | KCC2 cells, thallium flux FluoZin-2 fluorescence | B-score of Tl+ flux slope (higher = more flux/activation; lower = inhibition) at 10 µM | actives 2.2% (n = 190,000) | AID 1456;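 active means thallium flux slope and its plate-corrected score both differing from the plate sample mean at a set confidence after two filtering rounds, in either direction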;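 further: slope of fluorescence scaled to starting intensity during 10 to 20 s after thallium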
hERG rescue: compounds protecting human hERG from proarrhythmic drug block; actives 0.51% (n = 310,000); activation (rescue from dofetilide block), less the hit threshold, % at 10 µM; CHO-hERG, FluxOR thallium flux, dofetilide IC70 present; Q12809;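 active means activation above the mean of controls blocked by dofetilide plus 5 SD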;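 further: thallium influx through hERG after potassium depolarization seen as dye fluorescence rise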
KCNQ1 inh: inhibitors of human KCNQ1 potassium channel; actives 1.3% (n = 310,000); B-score at 10 µM; P51787; AID 2642; CHO-K1 KCNQ1, FluxOR thallium flux fluorescence; active compounds read high;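 active means compounds whose thallium flux B-score, printed positive for inhibition, exceeds three library SD while starting fluorescence stays within three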;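 further: channel opened by potassium depolarization with thallium stimulus after 20 min compound exposure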
KCC2 sec1: confirmation of human KCC2 transport modulators; actives 15% (n = 3,700); HEK293-KCC2, thallium flux, FluoZin2 fluorescence; active compounds read high; normalised thallium flux (F/F0 slope) at 10 µM; shares compounds with KCC2 mod;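 active means thallium flux slope above the same plate's solvent-only control mean plus 3 SD; inconclusive means the two replicate wells disagree; inactive means no significant difference from solvent-only control wells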
KCC2 bumet counter: thallium flux despite bumetanide block in KCC2 cells, secondary assay 3. HEK293-KCC2 + bumetanide/ouabain, thallium flux FluoZin2; active compounds read high. normalized thallium flux at 10 µM. actives 49% (n = 3,700). AID 1714. shares compounds with KCC2 mod;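 active means thallium entry rate above the same plate's blocked-transporter control wells by more than 3 SD; inconclusive means the two repeat wells disagree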;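 further: raw slope of fluorescence over initial fluorescence between 10 and 20 s after thallium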
KCC2 sec2: KCC2 (human) modulation, second secondary assay. HEK293-KCC2, thallium flux FluoZin2 fluorescence; actives lie on both sides; F/F0 rise rate, 10–20 s post-thallium. actives 23% (n = 3,700). shares compounds with KCC2 mod. normalized thallium flux at 10 µM;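 active means thallium flux slope more than 3 SD above or below the plate's solvent-only control mean, mostly below; inconclusive means the two repeat wells disagreed; inactive means no significant shift from solvent-only controls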;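 further: raw slope with 0.1% DMSO as baseline and bumetanide as block control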
HEK293 Tl flux: counter-screen for KCC2 modulators: effect in parental HEK293 cells; shares compounds with KCC2 mod; thallium flux FluoZin2, ouabain; baseline-ratio fluorescence slope, 10–20 s after thallium; thallium flux rate (normalised fluorescence) at 10 µM; AID 1716; actives 46% (n = 3,700);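 active means thallium flux rate significantly above the same plate's solvent-only control wells, beyond their mean plus 3 SD; inconclusive means the two replicate wells gave conflicting results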
KCC2 retest ouab: confirmation of human KCC2 modulators with ouabain; shares compounds with KCC2 mod; HEK293-KCC2, thallium flux FluoZin2 fluorescence; bidirectional: low = inhibitor, high = activator; raw Tl+ flux slope (below DMSO = inhibition, above = activation) at 10 µM; actives 48% (n = 3,700); AID 1717;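 active means thallium flux slope beyond 3 SD from same-plate DMSO control mean in most replicates, usually higher, sometimes lower; inconclusive means repeat tests gave conflicting results; inactive means no significant difference from controls in most replicates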;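 further: slope of initial-normalized fluorescence between seconds 10 and 20 after thallium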
HEK293 Tl flux2: parental HEK flux effect, counter-screen 2; shares compounds with KCC2 mod; HEK293 parental, thallium flux FluoZin-2 fluorescence slope; thallium flux slope at 10 µM; actives 33% (n = 3,700); AID 1718;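 active means thallium flux slope above the same plate's solvent-control mean plus 3 SD in both duplicate wells; inconclusive means duplicate wells that disagreed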;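 further: run without ouabain in cells lacking the KCC2 cotransporter; slope of fluorescence scaled to its starting value between 10 and 20 s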
Starred values were filed as active, the others as inactive; i = inactive; u = inconclusive; x = no result given.

SMILES	KCNK9 block	KCNK3 inh	KCNQ1 pot	KCC2 mod	hERG rescue	KCNQ1 inh	KCC2 sec1	KCC2 bumet counter	KCC2 sec2	HEK293 Tl flux	KCC2 retest ouab	HEK293 Tl flux2
CCN(CC(=O)Nc1ccc(NC(C)=O)cc1)C(=O)CN1C(=O)NC(C)(c2ccc3ccccc3c2)C1=O (configuration not stated)	x	i	x	x	x	x	x	x	x	x	x	x
O=C(Cc1ccc(NC(=O)C2CCN(C(=O)C3CC3)CC2)cc1)Nc1ccc(C(=O)N2CCOCC2)cc1	x	i	x	x	x	x	x	x	x	x	x	x
CSc1nnnn1-c1c(C)cccc1C	i	i	i	-0.007	-4	i	x	x	x	x	x	x
Cc1cccc(NC(=S)NNC(=O)c2csc(C)c2)c1	i	i	i	4.5*	0	i	u	0.019*	0.035	0.017*	u	0.019*
CC(C(=O)Nc1ccc(Br)cc1)N(C)CC(=O)NCc1ccco1 (configuration not stated)	x	i	x	x	x	x	x	x	x	x	x	x
COc1nc2ccccc2nc1N1CCN(Cc2ccc3c(c2)OCO3)CC1	i	i	i	x	-14	i	x	x	x	x	x	x
O=C(C(=O)N1CCN(c2ccc(F)cc2)CC1)c1c[nH]c2ccccc12	i	i	i	-3.5*	3	i	0.0065	0.0048	0.025*	0.0079	u	0.011
CCOC(=O)C1=C(N)OC2=C(C(=O)CCC2)C1c1sccc1C (configuration not stated)	i	i	i	-6.4*	-8	i	0.0059	0.0045	u	0.0062*	0.017	0.0088*
Cc1ccc(-n2[nH]c(C)c(/C=N/c3cccc(C)n3)c2=O)cc1	i	i	i	4.9*	-8	i	0.0075	0.013*	0.032	0.013*	u	0.011
CSc1ncc(Cl)c(C(=O)Nc2nnc(SC/C=C/c3ccccc3)s2)n1	i	i	i	28*	-5	i	0.0065	0.082*	0.054*	0.064*	0.066*	0.041*
Cc1ccc(-n2c(-c3cccc(C)c3)n[nH]c2=S)cc1	i	i	i	5.8*	-4	i	0.018	0.02*	0.031	0.014*	0.021*	0.017*
Cc1oc2cc(Br)c(O)c(Br)c2c1-c1ccccc1	i	i	i	x	-7	i	x	x	x	x	x	x
COc1cc2c(cc1OC)CN(C(=O)c1ccc(-c3ccccc3)cc1)CC2	i	i	i	x	-14	i	x	x	x	x	x	x
CSc1ccccc1NC(=S)Nc1ccc(S(N)(=O)=O)cc1	i	i	i	3*	-6	i	0.0075	0.0075*	0.033	0.0096*	u	u
NS(=O)(=O)c1ccc(CNC(=O)c2ccc3c(c2)OCO3)cc1	x	i	x	x	x	x	x	x	x	x	x	x
CCOC(=O)C1=C(C)N=C2SCCC(=O)N2[C@@H]1/C=C/c1ccccc1	i	i	i	0.59	-10	i	x	x	x	x	x	x

Compound activity from PubChem BioAssay.
